Source: ChEMBL document CHEMBL1772990, “Biomimetic syntheses and antiproliferative activities of racemic, natural (-), and unnnatural (+) glyceollin I” (2011)

What was measured:
MCF7 [1] = assay: Antiproliferative activity against human MCF7 cells expressing estrogen receptor incubated with 0.003 nM of estradiol and 0.01 nM of testosterone after 48 hrs by sulforhodamine B assay in presence of 5% fetal bovine serum; assay type: functional; settings: MCF7, 48 h
How it was run: (§1)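 Low-E2 condition: MCF7 and NCI-ADR-RES cells were precultured at least 4 days in RPMI with 5% FBS and no NuSerum, then seeded in it at 3500 and 6000 cpw. MCF12A cells were seeded at 1600 cpw in their maintenance medium (DMEM/F-12 with insulin, hydrocortisone, EGF, cholera toxin, 5% FBS). Agents were added in 5% FBS RPMI. After 48 h, growth was read by sulforhodamine B OD versus 0.25% DMSO controls, with GI50 from a Hill fit.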

LNCaP = assay: Antiproliferative activity against human LNCAP cells expressing androgen receptor incubated with 0.6 nM of estradiol and 0.7 nM of testosterone after 48 hrs by sulforhodamine B assay; assay type: functional
How it was run: (§2)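 Sulforhodamine B growth assay with 48 h agent exposure at 37 °C in 5% CO2. Seeding densities were preset to give exponential growth with final OD below 2.0. Percent growth was taken from OD versus matched vehicle-only (0.25% DMSO) controls. GI50 came from a Hill equation fit, with values averaging eight sets of duplicate wells across a concentration range.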

PC-3 = assay: Antiproliferative activity against androgen receptor-deficient human PC3 cells incubated with 0.6 nM of estradiol and 0.7 nM of testosterone after 48 hrs by sulforhodamine B assay; assay type: functional; settings: PC-3, 48 h; how it was run: as §2
DU-145 = assay: Antiproliferative activity against androgen receptor-deficient human DU145 cells incubated with 0.6 nM of estradiol and 0.7 nM of testosterone after 48 hrs by sulforhodamine B assay; assay type: functional; settings: DU-145, 48 h; how it was run: as §2
MCF-12A [2] = assay: Antiproliferative activity against estrogen receptor-deficient human MCF12A cells incubated with 0.003 nM of estradiol and 0.01 nM of testosterone after 48 hrs by sulforhodamine B assay in presence of 5% fetal bovine serum; assay type: functional; how it was run: as §1
MCF7 [3] = assay: Antiproliferative activity against human MCF7 cells expressing estrogen receptor incubated with 0.06 nM of estradiol and 0.07 nM of testosterone after 48 hrs by sulforhodamine B assay in presence of fetal bovine serum and NuSerum; assay type: functional; settings: MCF7, 48 h; how it was run: as §2
[4] = Antiproliferative activity against estrogen receptor-deficient human NCI-ADR-RES cells incubated with 100 nM of estradiol and 0.07 nM of testosterone after 48 hrs by sulforhodamine B assay in presence of fetal bovine serum and NuSerum; assay type: functional
How it was run: (§3)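 High-E2 condition: cells were seeded as for the intermediate-E2 tests. Agents were added in 5% FBS/5% NuSerum medium with E2 added to give 100 nM final during exposure. After 48 h at 37 °C in 5% CO2, sulforhodamine B staining gave percent of matched 0.25% DMSO vehicle-control growth. GI50 came from a Hill equation fit, averaging eight sets of duplicate wells.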

[5] = Antiproliferative activity against estrogen receptor-deficient human NCI-ADR-RES cells incubated with 0.06 nM of estradiol and 0.07 nM of testosterone after 48 hrs by sulforhodamine B assay in presence of fetal bovine serum and NuSerum; assay type: functional; how it was run: as §2
[6] = Antiproliferative activity against estrogen receptor-deficient human NCI-ADR-RES cells incubated with 0.003 nM of estradiol and 0.01 nM of testosterone after 48 hrs by sulforhodamine B assay in presence of 5% fetal bovine serum; assay type: functional; how it was run: as §1
MCF-12A [7] = assay: Antiproliferative activity against estrogen receptor-deficient human MCF12A cells incubated with 0.06 nM of estradiol and 0.07 nM of testosterone after 48 hrs by sulforhodamine B assay in presence of fetal bovine serum and NuSerum; assay type: functional; how it was run: as §2
MCF-12A [8] = assay: Antiproliferative activity against estrogen receptor-deficient human MCF12A cells incubated with 100 nM of estradiol and […] of testosterone after 48 hrs by sulforhodamine B assay in presence of fetal bovine serum and NuSerum
MCF7 [9] = assay: Antiproliferative activity against human MCF7 cells expressing estrogen receptor incubated with 100 nM of estradiol and 0.07 nM of testosterone after 48 hrs by sulforhodamine B assay in presence of fetal bovine serum and NuSerum; assay type: functional; settings: MCF7, 48 h; how it was run: as §3

Row | SMILES | GI50 (MCF7 [1]) [µM] | GI50 (LNCaP) [µM] | GI50 (PC-3) [µM] | GI50 (DU-145) [µM] | GI50 (MCF-12A [2]) [µM] | GI50 (MCF7 [3]) [µM] | GI50 [4] [µM] | GI50 [5] [µM] | GI50 [6] [µM] | GI50 (MCF-12A [7]) [µM] | GI50 (MCF-12A [8]) [µM] | GI50 (MCF7 [9]) [µM]
1 | CC1(C)C=Cc2c(ccc3c2OC[C@]2(O)c4ccc(O)cc4O[C@H]32)O1 | 22.9 | 27.5 | 47.9 | 57.5 | 38 | 24 | 30.2 | 44.7 | 42.7 | 38.9 | 46.8 | 21.4
2 | CCC(=C(c1ccc(O)cc1)c1ccc(OCCN(C)C)cc1)c1ccccc1 | 1.41 | 8.32 | 7.59 | 10.7 | 3.31 | 1.91 | 7.76 | 6.17 | 4.47 | 3.89 | 3.24 | 3.47
3 | CC1(C)C=Cc2c(ccc3c2OCC2(O)c4ccc(O)cc4OC32)O1 (racemic) | 17.4 | 12.9 | 32.4 | 29.5 | 47.9 | 20 | 45.7 | 37.2 | 41.7 | 45.7 | 51.3 | 18.2
4 | C[C@]12CC[C@@H]3c4ccc(O)cc4C[C@@H](CCCCCCCCC[S+]([O-])CCCC(F)(F)C(F)(F)F)[C@H]3[C@@H]1CC[C@@H]2O (some centres undefined) [FULVESTRANT] | < 0.01 | 398 | > 100 | > 100 | > 100 | 158 | > 100 | > 100 | > 100 | > 100 | > 100 | 794
5 | O=c1c(-c2ccc(O)cc2)coc2cc(O)cc(O)c12 [GENISTEIN] | 61.7 | 38.9 | 42.7 | 50.1 | 32.4 | 45.7 | 26.9 | 17 | 32.4 | 21.9 | 30.2 | 52.5
6 | CC1(C)C=Cc2c(ccc3c2OC[C@@]2(O)c4ccc(O)cc4O[C@@H]32)O1 [GLYCEOLLIN I] | 13.2 | 11.5 | 30.9 | 36.3 | 33.1 | 13.8 | 29.5 | 30.2 | 24.5 | 27.5 | 38 | 15.1
7 | CC/C(=C(\c1ccccc1)c1ccc(OCCN(C)C)cc1)c1ccccc1 [TAMOXIFEN] | 2.29 | 10 | 11 | 13.8 | 5.75 | 2.95 | 11.5 | 9.55 | 5.75 | 6.92 | 5.75 | 5.62
